species: Mus musculus; test: Antifighting activity was measured by the antagonism against foot-shock induced fighting; type: functional; conditions: not given
How it was run: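 Mice dosed orally; pairs confined under inverted glass enclosure and given foot shock (5 Hz, 2 ms, DC 50 V); pairs with 15-20 fighting episodes in 3 min selected. Five pairs per dose; responses counted before and at 60 min after dosing. ED50 (50% inhibition) by graphical interpolation.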

Structure (SMILES) | ED50 for inhibition of foot-shock induced fighting
CN(C(=O)CNC(=O)[C@@H](N)Cc1ccccc1)c1ccc(Cl)cc1C(=O)c1ccccc1Cl | 10.2
CN(C(=O)CNC(=O)C(N)Cc1ccccc1)c1ccc(Cl)cc1C(=O)c1ccccc1Cl (stereo unspecified) | 17.1
CN(C(=O)CNC(=O)CN)c1ccc(Cl)cc1C(=O)c1ccccc1F | 1.6
NCC(=O)NCC(=O)Nc1ccc(Cl)cc1C(=O)c1ccccc1 | 14.6
CN(C(=O)CNC(=O)CN)c1ccc(Cl)cc1C(=O)c1ccccc1 | 10.5
CC(C)C(N)C(=O)NCC(=O)N(C)c1ccc(Cl)cc1C(=O)c1ccccc1 (stereo unspecified) | 21.5
CN(C(=O)CNC(=O)C(N)Cc1ccccc1)c1ccc(Cl)cc1C(=O)c1ccccc1 (stereo unspecified) | 15.1
CCN(CC)CCN(C(=O)CNC(=O)CN)c1ccc(Cl)cc1C(=O)c1ccccc1F | 9.4
CN(C(=O)CNC(=O)CN)c1ccc(Cl)cc1C(=O)c1ccccc1Cl [LORZAFONE ANHYDROUS] | 3.2
CN(C(=O)CNC(=O)[C@H](N)Cc1ccccc1)c1ccc(Cl)cc1C(=O)c1ccccc1Cl | 20.4

system: Mus musculus; test: Spontaneous motor activity of mice was estimated after 60 minutes of oral administration.; type: functional; parameters: unit not given here; conditions: not given
How it was run: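 Oral dosing in mice; activity quantitated with an activity meter over 10 min starting 60 min after dosing. Five groups of three mice per dose.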

Structure (SMILES) | Activity
CN(C(=O)CNC(=O)[C@@H](N)Cc1ccccc1)c1ccc(Cl)cc1C(=O)c1ccccc1Cl | >50
CC(C)C(N)C(=O)NCC(=O)N(C)c1ccc(Cl)cc1C(=O)c1ccccc1Cl (stereo unspecified) | >25
CN(C(=O)CNC(=O)C(N)Cc1ccccc1)c1ccc(Cl)cc1C(=O)c1ccccc1Cl (stereo unspecified) | 5.5
CN(C(=O)CNC(=O)CN)c1ccc(Cl)cc1C(=O)c1ccccc1F | 3.1
CN1C(=O)CN=C(c2ccccc2)c2cc(Cl)ccc21 [DIAZEPAM] | 8.45
CN(C(=O)CNC(=O)CN)c1ccc(Cl)cc1C(=O)c1ccccc1 | 15.1
CC(C)C(N)C(=O)NCC(=O)N(C)c1ccc(Cl)cc1C(=O)c1ccccc1 (stereo unspecified) | >50
CN(C(=O)CNC(=O)C(N)Cc1ccccc1)c1ccc(Cl)cc1C(=O)c1ccccc1 (stereo unspecified) | 23.4
CCN(CC)CCN(C(=O)CNC(=O)CN)c1ccc(Cl)cc1C(=O)c1ccccc1F | 25
CNC1=Nc2ccc(Cl)cc2C(c2ccccc2)=[N+]([O-])C1 [CHLORDIAZEPOXIDE] | 56.09
CN(C(=O)CNC(=O)CN)c1ccc(Cl)cc1C(=O)c1ccccc1Cl [LORZAFONE ANHYDROUS] | 1.4
CN(C(=O)CNC(=O)[C@H](N)Cc1ccccc1)c1ccc(Cl)cc1C(=O)c1ccccc1Cl | >50

species: Mus musculus; test: Dose required to prevent convulsion and death in 50% of mice during a 2 hr observation was obtained by graphical interpolation anti-pentylenetetrazole; type: functional; conditions: not given
How it was run: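 Groups of five mice dosed orally, then challenged 60 min later with 125 mg/kg pentylenetetrazol subcutaneously. ED50 = dose preventing convulsion and death in 50% of animals over a 2 h observation, by graphical interpolation.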

Structure (SMILES) | ED50
CC(C)N(C(=O)CNC(=O)CN)c1ccc(Cl)cc1C(=O)c1ccccc1 | 15.8 mg/kg
CN(C(=O)CNC(=O)[C@@H](N)Cc1ccccc1)c1ccc(Cl)cc1C(=O)c1ccccc1Cl | 1 mg/kg
CC(C)C(N)C(=O)NCC(=O)N(C)c1ccc(Cl)cc1C(=O)c1ccccc1Cl (stereo unspecified) | 1.6 mg/kg
CN(C(=O)CNC(=O)C(N)Cc1ccccc1)c1ccc(Cl)cc1C(=O)c1ccccc1Cl (stereo unspecified) | 1.6 mg/kg
CN(C(=O)CNC(=O)CN)c1ccc(Cl)cc1C(=O)c1ccccc1F | 0.3 mg/kg
NCC(=O)NCC(=O)Nc1ccc(Cl)cc1C(=O)c1ccccc1 | 14.1 mg/kg
CCc1cc(C(=O)c2ccccc2)c(NC(=O)CNC(=O)CN)s1 | > 100 mg/kg
CC(C)CC(N)C(=O)NCC(=O)Nc1ccc(Cl)cc1C(=O)c1ccccc1 (stereo unspecified) | 15.9 mg/kg
CCN(CC)CCN(C(=O)CNC(=O)CN)c1ccc(Cl)cc1C(=O)c1ccccc1 | 5.7 mg/kg
CN(C(=O)CNC(=O)CN)c1ccc(Cl)cc1C(=O)c1ccccc1 | 1 mg/kg
CC(C)C(N)C(=O)NCC(=O)N(C)c1ccc(Cl)cc1C(=O)c1ccccc1 (stereo unspecified) | 3.4 mg/kg
CN(C(=O)CNC(=O)C(N)Cc1ccccc1)c1ccc(Cl)cc1C(=O)c1ccccc1 (stereo unspecified) | 3.9 mg/kg
CC(C)C(N)C(=O)NCC(=O)Nc1ccc(Cl)cc1C(=O)c1ccccc1 (stereo unspecified) | 27.4 mg/kg
CCN(CC)CCN(C(=O)CNC(=O)CN)c1ccc(Cl)cc1C(=O)c1ccccc1F | 1.98 mg/kg
CNC1=Nc2ccc(Cl)cc2C(c2ccccc2)=[N+]([O-])C1 [CHLORDIAZEPOXIDE] | 2.71 mg/kg
NCC(=O)NCC(=O)Nc1ccc(Cl)cc1C(=O)c1ccccc1Cl | 22 mg/kg
CN(C(=O)CNC(=O)CN)c1ccc(Cl)cc1C(=O)c1ccccc1Cl [LORZAFONE ANHYDROUS] | 0.56 mg/kg
CN(C(=O)CNC(=O)[C@H](N)Cc1ccccc1)c1ccc(Cl)cc1C(=O)c1ccccc1Cl | 4.8 mg/kg
NC(C(=O)NCC(=O)Nc1ccc(Cl)cc1C(=O)c1ccccc1)c1ccccc1 (stereo unspecified) | 27.4 mg/kg
NCC(=O)NCC(=O)Nc1ccc(Cl)cc1C(=O)c1ccccn1 | 2.8 mg/kg

species: Mus musculus; test: Minimum effective dose (MED) required for the potentiation of thiopental sodium induced loss of the righting reflex; type: functional; conditions: read-out: MED
How it was run: (§1)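 Five mice per group dosed orally; 60 min later challenged with thiopental sodium 35 mg/kg intravenously. Minimum effective dose potentiating thiopental-induced anesthesia determined.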

Structure (SMILES) | minimal effective dose
CN(C(=O)CNC(=O)[C@@H](N)Cc1ccccc1)c1ccc(Cl)cc1C(=O)c1ccccc1Cl | 1 mg/kg
CN(C(=O)CNC(=O)C(N)Cc1ccccc1)c1ccc(Cl)cc1C(=O)c1ccccc1Cl (stereo unspecified) | 5 mg/kg
CN(C(=O)CNC(=O)CN)c1ccc(Cl)cc1C(=O)c1ccccc1F | 0.1 mg/kg
NCC(=O)NCC(=O)Nc1ccc(Cl)cc1C(=O)c1ccccc1 | 25 mg/kg
CC(C)CC(N)C(=O)NCC(=O)Nc1ccc(Cl)cc1C(=O)c1ccccc1 (stereo unspecified) | 25 mg/kg
CCN(CC)CCN(C(=O)CNC(=O)CN)c1ccc(Cl)cc1C(=O)c1ccccc1 | 5 mg/kg
CN(C(=O)CNC(=O)CN)c1ccc(Cl)cc1C(=O)c1ccccc1 | 2.5 mg/kg
CC(C)C(N)C(=O)NCC(=O)N(C)c1ccc(Cl)cc1C(=O)c1ccccc1 (stereo unspecified) | 10 mg/kg
CN(C(=O)CNC(=O)C(N)Cc1ccccc1)c1ccc(Cl)cc1C(=O)c1ccccc1 (stereo unspecified) | 5 mg/kg
NCC(=O)NCC(=O)Nc1ccc(Cl)cc1C(=O)c1ccccc1Cl | 10 mg/kg
CN(C(=O)CNC(=O)CN)c1ccc(Cl)cc1C(=O)c1ccccc1Cl [LORZAFONE ANHYDROUS] | 0.5 mg/kg
CN(C(=O)CNC(=O)[C@H](N)Cc1ccccc1)c1ccc(Cl)cc1C(=O)c1ccccc1Cl | 10 mg/kg

system: not listed separately; test: Lethal dose (LD50) required to inhibit the spontaneous motor activity; type: toxicity, organism-based; conditions: mouse, in vivo
How it was run: (§2)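 Acute oral toxicity in mice, groups of one to three animals, deaths assessed on day 7 after administration. LD50 by graphical interpolation.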

Structure (SMILES) | LD50
CC(C)N(C(=O)CNC(=O)CN)c1ccc(Cl)cc1C(=O)c1ccccc1 | > 1000 mg/kg
NCC(=O)NCC(=O)Nc1ccc(Cl)cc1C(=O)c1ccccc1 | > 1000 mg/kg

system: not listed separately; test: (§3) Lethal dose (LD50) required to inhibit the spontaneous motor activity.; type: toxicity, organism-based; conditions: mouse, in vivo; how it was run: as §2

Structure (SMILES) | LD50
CN(C(=O)CNC(=O)[C@@H](N)Cc1ccccc1)c1ccc(Cl)cc1C(=O)c1ccccc1Cl | > 1000 mg/kg
CC(C)C(N)C(=O)NCC(=O)N(C)c1ccc(Cl)cc1C(=O)c1ccccc1Cl (stereo unspecified) | 750 mg/kg
CN(C(=O)CNC(=O)C(N)Cc1ccccc1)c1ccc(Cl)cc1C(=O)c1ccccc1Cl (stereo unspecified) | > 1000 mg/kg
CN(C(=O)CNC(=O)CN)c1ccc(Cl)cc1C(=O)c1ccccc1F | > 1000 mg/kg
CC(C)CC(N)C(=O)NCC(=O)Nc1ccc(Cl)cc1C(=O)c1ccccc1 (stereo unspecified) | > 1000 mg/kg
CC(N)C(=O)NCC(=O)Nc1ccc(Cl)cc1C(=O)c1ccccc1 (stereo unspecified) | > 1000 mg/kg
CCN(CC)CCN(C(=O)CNC(=O)CN)c1ccc(Cl)cc1C(=O)c1ccccc1 | > 1000 mg/kg
CN(C(=O)CNC(=O)CN)c1ccc(Cl)cc1C(=O)c1ccccc1 | 750 mg/kg
CC(C)C(N)C(=O)NCC(=O)N(C)c1ccc(Cl)cc1C(=O)c1ccccc1 (stereo unspecified) | > 1000 mg/kg
CN(C(=O)CNC(=O)C(N)Cc1ccccc1)c1ccc(Cl)cc1C(=O)c1ccccc1 (stereo unspecified) | > 1000 mg/kg
CC(C)C(N)C(=O)NCC(=O)Nc1ccc(Cl)cc1C(=O)c1ccccc1 (stereo unspecified) | > 1000 mg/kg
CCN(CC)CCN(C(=O)CNC(=O)CN)c1ccc(Cl)cc1C(=O)c1ccccc1F | > 1000 mg/kg
NCC(=O)NCC(=O)Nc1ccc(Cl)cc1C(=O)c1ccccc1Cl | > 1000 mg/kg
CN(C(=O)CNC(=O)CN)c1ccc(Cl)cc1C(=O)c1ccccc1Cl [LORZAFONE ANHYDROUS] | > 1000 mg/kg
CN(C(=O)CNC(=O)[C@H](N)Cc1ccccc1)c1ccc(Cl)cc1C(=O)c1ccccc1Cl | > 1000 mg/kg
NC(C(=O)NCC(=O)Nc1ccc(Cl)cc1C(=O)c1ccccc1)c1ccccc1 (stereo unspecified) | > 1000 mg/kg

system: Mus musculus; test: as §3; type: functional; conditions: not given; how it was run: as §2

Structure (SMILES) | LD50
CNC1=Nc2ccc(Cl)cc2C(c2ccccc2)=[N+]([O-])C1 [CHLORDIAZEPOXIDE] | 1080 mg/kg

species: Mus musculus; test: Effective dose required for 50% reduction of the control response was obtained by graphical interpolation rotarod performance; type: functional; conditions: not given
How it was run: (§4)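 Oral dosing in mice; rod rotating at 5 rpm tested at 60 min after dosing, counting animals falling off within 2 min. ED50 by graphical interpolation.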

Structure (SMILES) | ED50
CC(C)N(C(=O)CNC(=O)CN)c1ccc(Cl)cc1C(=O)c1ccccc1 | > 100 mg/kg
CN(C(=O)CNC(=O)[C@@H](N)Cc1ccccc1)c1ccc(Cl)cc1C(=O)c1ccccc1Cl | 52.2 mg/kg
CC(C)C(N)C(=O)NCC(=O)N(C)c1ccc(Cl)cc1C(=O)c1ccccc1Cl (stereo unspecified) | > 100 mg/kg
CN(C(=O)CNC(=O)C(N)Cc1ccccc1)c1ccc(Cl)cc1C(=O)c1ccccc1Cl (stereo unspecified) | 37.5 mg/kg
CN(C(=O)CNC(=O)CN)c1ccc(Cl)cc1C(=O)c1ccccc1F | 16.7 mg/kg
CCc1cc(C(=O)c2ccccc2)c(NC(=O)CNC(=O)CN)s1 | > 100 mg/kg
CN1C(=O)CN=C(c2ccccc2)c2cc(Cl)ccc21 [DIAZEPAM] | 17.7 mg/kg
CC(C)CC(N)C(=O)NCC(=O)Nc1ccc(Cl)cc1C(=O)c1ccccc1 (stereo unspecified) | > 100 mg/kg
CCN(CC)CCN(C(=O)CNC(=O)CN)c1ccc(Cl)cc1C(=O)c1ccccc1 | > 100 mg/kg
CN(C(=O)CNC(=O)CN)c1ccc(Cl)cc1C(=O)c1ccccc1 | 29.4 mg/kg
CC(C)C(N)C(=O)NCC(=O)N(C)c1ccc(Cl)cc1C(=O)c1ccccc1 (stereo unspecified) | 73.5 mg/kg
CN(C(=O)CNC(=O)C(N)Cc1ccccc1)c1ccc(Cl)cc1C(=O)c1ccccc1 (stereo unspecified) | 70.7 mg/kg
CC(C)C(N)C(=O)NCC(=O)Nc1ccc(Cl)cc1C(=O)c1ccccc1 (stereo unspecified) | > 100 mg/kg
CCN(CC)CCN(C(=O)CNC(=O)CN)c1ccc(Cl)cc1C(=O)c1ccccc1F | 50.8 mg/kg
CNC1=Nc2ccc(Cl)cc2C(c2ccccc2)=[N+]([O-])C1 [CHLORDIAZEPOXIDE] | 82.3 mg/kg
NCC(=O)NCC(=O)Nc1ccc(Cl)cc1C(=O)c1ccccc1Cl | > 100 mg/kg
CN(C(=O)CNC(=O)CN)c1ccc(Cl)cc1C(=O)c1ccccc1Cl [LORZAFONE ANHYDROUS] | 35.4 mg/kg
CN(C(=O)CNC(=O)[C@H](N)Cc1ccccc1)c1ccc(Cl)cc1C(=O)c1ccccc1Cl | 77.1 mg/kg
NC(C(=O)NCC(=O)Nc1ccc(Cl)cc1C(=O)c1ccccc1)c1ccccc1 (stereo unspecified) | > 100 mg/kg
NCC(=O)NCC(=O)Nc1ccc(Cl)cc1C(=O)c1ccccn1 | 59.5 mg/kg

species: Mus musculus; test: Minimum effective dose (MED) required for the potentiation of thiopental sodium induced loss of the righting reflex (Students t test).; type: functional; conditions: read-out: MED; how it was run: as §1

Structure (SMILES) | minimal effective dose
CN1C(=O)CN=C(c2ccccc2)c2cc(Cl)ccc21 [DIAZEPAM] | 0.5 mg/kg
CNC1=Nc2ccc(Cl)cc2C(c2ccccc2)=[N+]([O-])C1 [CHLORDIAZEPOXIDE] | 2.5 mg/kg

species: Mus musculus; test: Effective dose required for 50% reduction of the control response in mice was obtained by graphical interpolation rotarod performance; type: functional; conditions: not given; how it was run: as §4

Structure (SMILES) | ED50
NCC(=O)NCC(=O)Nc1ccc(Cl)cc1C(=O)c1ccccc1 | 52.4 mg/kg

Source: ChEMBL document CHEMBL1121474, “Peptidoaminobenzophenones, a novel class of ring-opened derivatives of 1,4-benzoidazepines” (J Med Chem, 1980)
